High-throughput results from PubChem.
CHO parental Ca: signal in parental CHO cells, OX1R antagonist counter-screen; parental CHO-K1, ATP-induced calcium, Fluo-8 fluorescence; inhibition, % at 5.6 µM; hit rate 0.63% among 330,000;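 active = inhibition above that plate's mean sample inhibition plus 3 SD, cut at about 26% in these data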;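 also: 0% = ATP-challenged DMSO wells and 100% = DMSO wells without ATP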
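Test system: untransfected parental CHO cell line. Compound: one dose, 5.6 µM nominal. Detection: intracellular calcium via Fluo-8 no-wash fluorescent dye. Measure: % inhibition. Benchmarks: ATP-challenged DMSO wells low, unchallenged DMSO wells high.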
OX1R antag-1: OX1R (human) antagonism; O43613; OX1R-expressing cells, FRET antagonist read-out; inhibition, % at 6.6 µM; hit rate 1.8% among 330,000; in the data active = inhibition mostly above about 38%, no sharp cut-off; inactive = mostly below about 40%;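 also: 0% = agonist challenge alone and 100% = reference antagonist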
Target sequence (O43613 whole entry, looked up): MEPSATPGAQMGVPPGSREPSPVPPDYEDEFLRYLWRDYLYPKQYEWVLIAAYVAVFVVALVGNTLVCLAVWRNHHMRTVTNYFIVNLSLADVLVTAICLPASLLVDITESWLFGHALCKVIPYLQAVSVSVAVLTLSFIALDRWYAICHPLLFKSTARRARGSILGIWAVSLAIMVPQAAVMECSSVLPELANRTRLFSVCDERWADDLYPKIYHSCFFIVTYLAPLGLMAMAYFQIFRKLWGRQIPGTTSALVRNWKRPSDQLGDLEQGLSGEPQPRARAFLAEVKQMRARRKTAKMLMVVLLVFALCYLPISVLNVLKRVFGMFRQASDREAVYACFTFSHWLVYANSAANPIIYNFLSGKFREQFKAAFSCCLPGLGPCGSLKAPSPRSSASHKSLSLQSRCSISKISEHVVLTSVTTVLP
OX1R antag-2: blocks the human orexin 1 receptor; O43613; CHO/OX1R cells, Fluo-8 calcium fluorescence, orexin A; inhibition, % at 5 µM; hit rate 0.43% among 330,000;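 active = inhibition above its plate's threshold, mean inhibition of all tested compounds on the plate plus 3 SD, cut at about 37% in these data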;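 also: 0% = orexin A challenge wells and 100% = SB-334867-A antagonist wells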
TRPML3 ag: human mucolipin-3 channel agonism. AID 1448. HEK293 TRPML3-YFP, Fluo-8 calcium fluorescence; 100% = the carbachol control signal. hit rate 0.29% among 220,000. Q8TDD5. activation, % at 3 µM;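 active = activation above its plate's cutoff, the mean activation of the plate's test wells plus 3 SD, cut at about 12% in these data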;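 also: 0% = DMSO only wells and 100% = carbachol wells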
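Test system – HEK293 line with stable expression of human TRPML3-YFP channel · Control set – carbachol 87 µM final as high control (100%), DMSO as low control (0%) · Signal – Fluo-8 calcium dye fluorescence, ex 470-495, em 515-575 nm · Incubation – 1-h 37 °C dye load, 5-s basal, 120-s post-compound reads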
GPR7 antagonist: human neuropeptides B/W receptor 1 antagonism; P48145; GPR7-expressing cells, fluorescence antagonist assay; inhibition, % at 4.4 µM; hit rate 1.1% among 290,000; AID 1861; in the data active = inhibition above about 16%, passing the limit was not always enough;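 also: cells stimulated with the agonist NPW; 0% = agonist with vehicle and 100% = vehicle without agonist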
TRPN1 ag: agonists of zebrafish TRPN1 channel | AID 1424 | activation, % at 3 µM | hit rate 0.18% among 220,000 | HEK293 zebrafish TRPN1-YFP, Fluo-8 calcium fluorescence; 100% = response to 87 µM carbachol;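 active = activation above its plate's cutoff, the mean activation of test wells on that plate plus 3 SD, cut at about 19% in these data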;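 also: 0% = DMSO alone and 100% = 87 µM carbachol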
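Material: zebrafish TRPN1-YFP in HEK293 cells. Doses: one dose of 3 µM, 0.3% DMSO. Incubation: dye 1 h 37 °C plus 30 min RT. Measured by: intracellular calcium fluorescence with Fluo-8.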
OX1R Ca confirm: OX1R (human) antagonism, confirmed. AID 492963. shares compounds with OX1R antag-2. inhibition, % at 5 µM. hit rate 38% among 1,100. CHO/OX1R cells, orexin A calcium Fluo-8 fluorescence; in the data active = inhibition above about 29%;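 also: 0% = agonist challenge alone and 100% = reference antagonist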
CHO Ca triplic: signal in parental CHO cells, OX1R antagonist counter-screen; shares compounds with OX1R antag-2; hit rate 9.3% among 1,100; parental CHO-K1, ATP-induced calcium, Fluo-8 fluorescence; inhibition, % at 5.6 µM;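 active = inhibition above a per-plate limit, the mean inhibition of that plate's test compounds plus 3 SD, cut at about 25% in these data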;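 also: 0% = ATP challenge with DMSO and 100% = DMSO without ATP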
* marks the source's active call; other numbers are inactive results; · = no result shown. In the library only some 3.2% were active in any assay of this set; here they are far more common.

SMILES	CHO parental Ca	OX1R antag-1	OX1R antag-2	TRPML3 ag	GPR7 antagonist	TRPN1 ag	OX1R Ca confirm	CHO Ca triplic
COc1cc(NC(=S)NCc2ccco2)cc(OC)c1OC	-9	13	77*	0	-7	-1	-5	-8
CCC(=O)N1CCc2cc(S(=O)(=O)CCC(=O)NCc3ccccc3OC)ccc21	-21	7	-32	·	-7	·	·	·
O=C(N/C(=C/c1cccc(Br)c1)c1nc(=S)[nH][nH]1)c1ccccc1	9	32	33	-1	18	-1	49*	12
O=C(Cn1ccccc1=S)c1ccc(Cl)c(Cl)c1	-16	-3	3	·	·	·	·	·
CC(=O)NC12CC3CC(C1)CC(C(=O)Nc1nc4ccc(S(C)(=O)=O)cc4s1)(C3)C2	-7	19	-31	·	2	·	·	·
O=C(CCNS(=O)(=O)c1ccccc1)NNC(=O)COc1ccccc1F	-4	0	-6	·	·	·	·	·
O=C(CN1C(=O)C2C3C=CC(C3)C2C1=O)Nc1ccc(S(=O)(=O)N2CCCCC2)cc1 (stereo unspecified)	-6	20	-19	1	-1	3	·	·
CCCCc1ccc(NC(=O)C(=O)NCCN2CCN(Cc3ccc([N+](=O)[O-])cc3)CC2)cc1	7	3	5	1	-11	1	·	·
CC[C@]12c3[nH]c4ccc(Cl)cc4c3CCN1C(=O)[C@@H](CC(=O)NCCc1ccccn1)C[C@@H]2C(=O)N1CCN(C(=O)c2ccco2)CC1	-9	13	-14	·	·	·	·	·
COc1ccc(Nc2c(-c3ccc(OC)cc3)nc3cnccn23)cc1	-14	17	-14	-1	4	0	·	·
Cc1ccc(NC(=O)C(OC(=O)c2ccc(C=O)cc2)c2ccccc2)cc1Cl (stereo unspecified)	14	14	29	1	17	3	32*	11
Cc1c(C(=O)Nc2ccc(S(=O)(=O)N(C)C3CCN(C)CC3)cc2)oc2c(Cl)cccc12	10	7	43*	·	·	·	0	0
COc1ccc(NS(=O)(=O)c2ccc(NC(=S)NC(=O)C(C)C)cc2)cc1	18	31	31	7	20	12	32*	13
N#Cc1c(C(F)(F)F)cc(-c2ccco2)nc1SCc1ccccn1	21	5	44	3	-12	2	-18	3
COc1ccc(CC(C)CC(=O)Nc2ccc(OC)cc2)cc1 (stereo unspecified)	-9	8	-19	·	-7	·	·	·
CC1CN(C(=O)Cn2c(=O)oc3ccccc32)CC(C)O1 (stereo unspecified)	0	14	5	·	-6	·	·	·
CCCn1c2ccccc2c2nc3ccccc3nc21	-29	72	28	0	-10	-1	12	-14
CCc1cc2c(-c3ccccc3)cc(=O)oc2c(CN2CCOCC2)c1O	-6	9	-3	1	-8	0	·	·
CCN(CC)c1ccc(C(=O)N/N=C/c2ccc(OC)cc2OC)cc1	-31	77	41*	0	0	0	34*	-11
CC(C)c1ccc(C2(C)NC(=O)N(CC(=O)NCC3COc4ccccc4O3)C2=O)cc1 (stereo unspecified)	-30	2	-10	·	·	·	·	·
Cc1ccc2c(c1)nnn2C1CCN(S(=O)(=O)c2cccc(S(=O)(=O)N(C)C)c2)CC1	22	35	35	2	-2	6	38*	25*
Cc1ccc(CC(=O)OC(C)C(=O)NC2CCCCC2C)cc1C (stereo unspecified)	-18	5	-19	·	·	·	·	·
O=C1c2cccnc2C(=O)N1c1cccc([N+](=O)[O-])c1	-15	14	-13	·	-15	·	·	·
S=C(N/N=C/c1cccc2ccccc12)Nc1cccc(Cl)c1	-15	5	-33	0	-7	-1	·	·
CNC(=S)N=Nc1c(O)[nH]c2ccccc12	1	17	-15	0	1	0	·	·
SMILES	CHO parental Ca	OX1R antag-1	OX1R antag-2	TRPML3 ag	GPR7 antagonist	TRPN1 ag	OX1R Ca confirm	CHO Ca triplic
O=C(NC1CCS(=O)(=O)C1)c1cc(-c2ccccc2)nc2ccccc12 (stereo unspecified)	-7	7	-12	-2	-9	2	·	·
CCCNC(=S)N1CCN(c2nc(-c3cccc(OC)c3)cs2)CC1	-1	33	-22	·	0	·	·	·
COc1cccc(/C=C/c2ccc3cccc(O)c3n2)c1OC	15	9	-14	·	2	·	·	·
Cc1ccc(S(=O)(=O)N2[C@@H](c3ccc(Cl)cc3)C(C(=O)O)=CC[C@H]2c2cccc(Cl)c2)cc1	9	10	-21	·	·	·	·	·
Nc1n[nH]c(=S)n1/N=C1/C(=O)Nc2ccccc21	·	·	·	1	-1	2	·	·
COc1cc(Nc2ccc(C)cc2)c([N+](=O)[O-])nc1[N+](=O)[O-]	-2	54	-8	0	5	-1	·	·
CCN(C(=O)COC(=O)CCS(=O)(=O)c1ccc(C)cc1)C1CCS(=O)(=O)C1 (stereo unspecified)	-2	21	-2	·	-1	·	·	·
COc1ccc(-c2ocnc2C(=O)NCc2nn(-c3ccccc3)nc2C)cc1	24	25	38	2	-4	5	8	29*
CCOC(=O)c1ccc(N(C(=O)c2ccco2)C(C(=O)NC2CCCC2)c2ccncc2)cc1 (stereo unspecified)	-10	18	-28	·	3	·	·	·
CC(=O)c1ccc(N2CCN(C(=O)[C@H](C)NC(=O)c3ccccc3Cl)CC2)cc1	-2	17	-10	·	0	·	·	·
CC1CCCN(CCCOc2ccc(Br)cc2Cl)C1 (stereo unspecified)	-14	6	-23	3	2	-1	·	·
Cc1c(NS(=O)(=O)c2ccc(NC(=O)CCC(=O)O)cc2)c(=O)n(-c2ccccc2)n1C	-9	-8	-8	·	-3	·	·	·
O=C1C=CC(=O)N1c1ccc(OC(F)F)cc1	3	10	11	1	-1	0	·	·
COc1ccc2c(COC(=O)CNS(=O)(=O)c3ccc(C)c(C)c3)cc(=O)oc2c1	-15	2	0	·	·	·	·	·
COc1ccc(C(=O)OCC(=O)Nc2ncc([N+](=O)[O-])s2)cc1OC	-3	19	-2	·	·	·	·	·
Nn1cnnc1N/N=C/c1ccc(Cl)cc1Cl	·	·	·	·	-3	·	·	·
CCOC(=O)C(Cc1ccccc1)NC(=O)Cn1nnc(-c2ccccc2)n1 (stereo unspecified)	13	25	29	4	7	6	52*	17
CCOC(=O)C1=C(C)Nc2ccccc2N=C1N	-9	25	8	0	-18	1	·	·
Cc1ccc(-c2cc3nc(-c4ccccc4)cc(N4CCC5(CC4)OCCO5)n3n2)cc1	12	40	39	0	-14	1	36*	-10
